Publication PMC9933479 (ACS Omega, 2023)
“Also recorded” adds a separate entry of the source.

What was measured:
[1] = test system: A549 (lung carcinoma); experiment: MTT assay, cytotoxicity/growth inhibition; assay type: cell-based, human
In short: (§1)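 Cells were grown in RPMI (A549, HCT-116, PC-3) or DMEM (MCF-7) with 10% FBS at 37 °C and 5% CO2. Seeding per well was […] and PC-3 8 × 10^4 cells. […] MTT 250 μg/mL, 4 h; DMSO; A570; triplicate; mean ± SE.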

[2] = test system: PC-3 (prostate carcinoma); experiment: MTT assay, cytotoxicity/growth inhibition; assay type: cell-based; settings: Homo sapiens
In short: as §1

[3] = test system: MCF-7 (breast carcinoma); experiment: MTT assay, cytotoxicity/growth inhibition; assay type: cell-based; settings: Homo sapiens
In short: as §1

[4] = test system: HCT-116 (colon carcinoma); experiment: MTT assay, cytotoxicity/growth inhibition; assay type: cell-based; settings: Homo sapiens
In short: as §1

[5] = test system: HOP92; experiment: In vitro cytotoxicity, expanded lung cancer panel; assay type: cell-based; settings: Homo sapiens, HOP-92
[6] = test system: HOP62; experiment: In vitro cytotoxicity, expanded lung cancer panel; assay type: cell-based; settings: Homo sapiens, HOP-62
[7] = test system: normal human embryonic kidney cells (HEK293); experiment: Selectivity index versus normal cell line; assay type: cell-based
[8] = test system: A549 cells; experiment: DAPI staining, nuclear morphology / apoptosis; assay type: cell-based, human; settings: A549, 1, 3.5 and 5 μM, 48 h
In short: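 A549 cells (3 × 10^4 per well) were grown 48 h, then exposed to test compound at 1, 3.5 and 5 μM for 48 h. Cells were washed in PBS, fixed in ice-cold 4% paraformaldehyde for 20 min and permeabilised with 0.25% Triton X-100. Staining was DAPI at 1 μg/mL final for 30 min, read by fluorescence microscopy. Cisplatin 17 μM was the positive control.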

[9] = test system: A549 cells; experiment: Intracellular ROS, DCFDA/DCFHDA staining; assay type: cell-based, human; settings: A549, DCFDA dye, 48 h
In short: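 Seeded A549 cells (3 × 10^4 per well) adhered 24 h at 37 °C, then received test compound at 1, 3.5 or 5 μM for 48 h. Cells were loaded with 10 μM DCFHDA for 30 min at 37 °C and moved to PBS. Intracellular ROS was imaged by fluorescence microscopy. H2O2 (0.05%) was the positive control.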

[10] = test system: A549 cells; experiment: Mitochondrial membrane potential, Rhodamine-123 staining; assay type: cell-based, human; settings: A549, Rh-123 dye, 1, 3.5 and 5 μM, 48 h, versus untreated cells
In short: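 A549 cells (3 × 10^4 per well) adhered 24 h at 37 °C and were treated with test compound at 1, 3.5 and 5 μM for 48 h. They were stained with 10 μM rhodamine-123 for 30 min at 37 °C and washed in PBS. Fluorescence microscopy read mitochondrial membrane potential as Rh-123 fluorescence, compared with untreated cells.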

## COc1ccc(CC(=O)OCC2=CCC3[C@](C)(CO)[C@H](O)CC[C@@]3(C)[C@@H]2/C=C/C2=CCOC2=O)cc1 (stereo partly drawn) [Compound 9s, ((1S,5R,6R,8aR)-6-Hydroxy-5-(hydroxymethyl)-5,8a-dimethyl-1-((E)-2-(2-oxo-2,5-dihydrofuran-3-yl)vinyl)-1,4,4a,5,6,7,8,8a-octahydronaphthalen-2-yl)methyl 2-(4-Methoxyphenyl)acetate]
[1]; A549, 20 μM concentration, MTT, 48 h, 20 µM
  Cytotoxic Activity (% Growth Inhibition): 82.2 ± 0.78%
[1]; A549, ratio of IC50 values
  potency relative to andrographolide (times / fold more potent): ~7
[1]; Homo sapiens, A549
  IC50: 3.5 µM
[1]; Homo sapiens, A549, 48 h, read-out: Cytotoxic Activity (% Growth Inhibition), A549, 20 μM concentration, MTT, 48 h
  inhibition at 20 µM: 82%
[2]
  IC50: > 20 µM
[2]; 48 h, read-out: Cytotoxic Activity (% Growth Inhibition)
  inhibition at 20 µM: 27.6 ± 0.89%
[3]; MCF7
  IC50: 14.6 µM
[3]; MCF7, 48 h, read-out: Cytotoxic Activity (% Growth Inhibition)
  inhibition at 20 µM: 54 ± 0.74%
[4]; HCT-116
  IC50: > 20 µM
[4]; HCT-116, 48 h, read-out: Cytotoxic Activity (% Growth Inhibition)
  inhibition at 20 µM: 4.1 ± 0.97%
[5]
  IC50: 38.6 µM
[6]
  IC50: 13 µM
[7]; A549 versus HEK293
  selectivity index (SI) wrt HEK cell line: 13.9
[7]; HOP62 versus HEK293
  selectivity index (SI) wrt HEK cell line: 3.7
[7]; HOP92 versus HEK293
  selectivity index (SI) wrt HEK cell line: 1.26
[8]
  nuclear morphology / apoptosis (DAPI staining): nuclear morphological changes; also recorded: altered staining pattern, apoptotic bodies, and condensed chromatin; also recorded: induces apoptosis
[9]; 1 μM
  intracellular ROS generation: increases reactive oxygen species (ROS); also recorded: significantly induced more ROS generation
[9]; 3.5 and 5 μM
  intracellular ROS levels: ROS levels decrease
[10]
  mitochondrial membrane potential (MMP): disturbed mitochondrial membrane potential (MMP); also recorded: significant reduction in MMP; also recorded: disturbs mitochondrial membrane potential
